{"source": "ChEMBL document CHEMBL2331120", "about": "“Evidence for the analgesic activity of resveratrol in acute models of nociception in mice” (2013)", "key": {"[1]": {"test_system": "Mus musculus", "assay": "Antinociceptive activity in Swiss mouse assessed as inhibition of capsaicin-induced spontaneous nociception at 50 mg/kg, po", "assay_type": "functional", "in_short": "(§1)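 Swiss mice (30 to 35 g) acclimatized in observation chambers, then dosed orally 30 min before intraplantar capsaicin (1.6 μg in 20 μL, right hindpaw). Time spent licking the injected paw scored over 5 min. Saline controls on the same schedule. n = 8 per group. Percent inhibition taken as the mean of individual experiments.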"}, "[2]": {"test_system": "Mus musculus", "assay": "Antinociceptive activity in Swiss mouse assessed as inhibition of glutamate-induced increase of c-Fos expression in L3-L6 spinal segments at 100 mg/kg, po by immunohistochemistry analysis", "assay_type": "functional, organism-based", "parameters": "dose 100 mg/kg", "in_short": "(§2)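 Swiss mice dosed 100 mg/kg po 30 min before ipl glutamate (10 μmol per paw). Spinal cord and brain excised 60 min later and formalin-fixed. Sections immunostained with rabbit anti-c-Fos (1:1000) overnight at room temperature, then biotinylated secondary, ABC and nickel-enhanced DAB. Positive area per field quantified. Four animals per group.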"}, "[3]": {"test_system": "Mus musculus", "assay": "Antinociceptive activity in Swiss mouse assessed as inhibition of capsaicin-induced increase of COX2 expression in brain cortex at 100 mg/kg, po by Western blotting", "assay_type": "functional, organism-based", "parameters": "dose 100 mg/kg", "in_short": "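Mice dosed 100 mg/kg po or given saline, then capsaicin 1.6 μg/paw ipl. Cortex homogenized in hypotonic HEPES buffer with protease inhibitors plus Nonidet P-40. 20 μg protein run on 10% SDS-PAGE. Blot probed 12 h with anti-COX-2 (1:250), then HRP secondary. Bands by chemiluminescence and densitometry, normalized to β-actin. Four animals per group.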"}, "[4]": {"test_system": "Mus musculus", "assay": "Antinociceptive activity in Swiss mouse assessed as inhibition of capsaicin-induced increase of COX2 expression in L3-L6 spinal segments and cerebral cortex at 100 mg/kg, po by immunohistochemistry analysis", "assay_type": "functional, organism-based", "parameters": "dose 100 mg/kg", "in_short": "(§3)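 Swiss mice, 30 to 35 g, dosed 100 mg/kg po 30 min before ipl capsaicin (1.6 μg in 20 μL per paw). Spinal cord and brain taken 60 min later and fixed in buffered formalin. Sections stained with rabbit anti-c-Fos or anti-COX-2 (1:1000) overnight at room temperature, then biotinylated secondary, ABC and nickel-enhanced DAB. Read-out is positive area per field. Four animals per group.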"}, "[5]": {"test_system": "Mus musculus", "assay": "Antinociceptive activity in Swiss mouse assessed as inhibition of glutamate-induced increase of c-Fos expression in brain cortex at 100 mg/kg, po by immunohistochemistry analysis", "assay_type": "functional, organism-based", "parameters": "dose 100 mg/kg", "in_short": "as §2"}, "[6]": {"test_system": "Mus musculus", "assay": "Antinociceptive activity in Swiss mouse assessed as inhibition of capsaicin-induced increase of c-Fos expression in brain cortex at 100 mg/kg, po by immunohistochemistry analysis", "assay_type": "functional, organism-based", "parameters": "dose 100 mg/kg", "in_short": "as §3"}, "[7]": {"test_system": "Mus musculus", "assay": "Antinociceptive activity in Swiss mouse assessed as inhibition of capsaicin-induced increase of c-Fos expression in L3-L6 spinal segments at 100 mg/kg, po by immunohistochemistry analysis", "assay_type": "functional, organism-based", "parameters": "dose 100 mg/kg", "in_short": "as §3"}, "[8]": {"test_system": "Mus musculus", "assay": "Antinociceptive activity in Swiss mouse assessed as inhibition of capsaicin-induced biting behavior at 300 ug/site, administered intrathecally", "assay_type": "functional, organism-based", "in_short": "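Swiss mice, 30 to 35 g. Given 300 μg/site it, in 5 μL, co-injected with capsaicin (6.4 μg in 5 μL) into the subdural space at L5−L6. Biting is scored as single head movements directed at the flanks or hind limbs that contact the snout. Controls got saline. Eight animals per group.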"}, "[9]": {"test_system": "Mus musculus", "assay": "Antinociceptive activity in Swiss mouse assessed as inhibition of glutamate-induced biting behavior at 300 ug/site, administered intrathecally", "assay_type": "functional", "in_short": "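Glutamate (30 μg in 5 μL) injected intrathecally into the subdural space at L5–L6, co-injected with compound (300 μg in 5 μL, it). Biting was scored, defined as a head movement toward the flanks or hind limbs ending in snout contact. Saline controls. Eight mice per group.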"}, "[10]": {"test_system": "Mus musculus", "assay": "Antinociceptive activity in Swiss mouse assessed as inhibition of glutamate-induced spontaneous nociception at 300 ug/site, icv", "assay_type": "functional, organism-based", "in_short": "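Dosed icv at 300 μg/site in 5 μL, 10 min before glutamate (10 μmol/paw, ipl). Licking of the injected paw timed for 15 min in Swiss mice, against saline controls. Eight animals per group.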"}, "[11]": {"test_system": "Mus musculus", "assay": "Antinociceptive activity in Swiss mouse assessed as inhibition of capsaicin-induced spontaneous nociception at 300 ug/site, icv", "assay_type": "functional", "in_short": "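Intracerebroventricular injection (300 μg/site in 5 μL) 10 min before capsaicin (1.6 μg in 20 μL) into the right hindpaw plantar surface of Swiss mice. Paw-licking time (s) measured over 5 min against saline controls. n = 8. Inhibition calculated as the mean of per-experiment values.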"}, "[12]": {"test_system": "Mus musculus", "assay": "Antinociceptive activity in Swiss mouse assessed as inhibition of glutamate-induced spontaneous nociception at 300 ug/site, administered as intrathecally", "assay_type": "functional, organism-based", "in_short": "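Given intrathecally at 300 μg/site in 5 μL, 10 min before ipl glutamate (10 μmol per paw, in 20 μL) in Swiss mice. Paw-licking time recorded over 15 min. Saline controls. Eight animals per group.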"}, "[13]": {"test_system": "Mus musculus", "assay": "Antinociceptive activity in Swiss mouse assessed as inhibition of capsaicin-induced spontaneous nociception at 600 ug/site, administered as intrathecally", "assay_type": "functional", "in_short": "(§4)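 Mice given intrathecal dose in 5 μL 10 min before intraplantar capsaicin (1.6 μg/paw, 20 μL). Time spent licking the paw recorded for 5 min. Saline-treated controls. Eight animals per group. Percent inhibition averaged across individual experiments.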"}, "[14]": {"test_system": "Mus musculus", "assay": "Antinociceptive activity in Swiss mouse assessed as inhibition of capsaicin-induced spontaneous nociception at 300 ug/site, administered as intrathecally", "assay_type": "functional", "in_short": "as §4"}, "[15]": {"test_system": "Mus musculus", "assay": "Antinociceptive activity in Swiss mouse assessed as inhibition of capsaicin-induced spontaneous nociception at 150 ug/site, administered as intrathecally", "assay_type": "functional", "in_short": "as §4"}, "[16]": {"test_system": "Mus musculus", "assay": "Antinociceptive activity in Swiss mouse assessed as inhibition of capsaicin-induced spontaneous nociception at 200 ug/site, administered as intraplantarly", "assay_type": "functional, organism-based", "in_short": "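Given 200 μg/paw intraplantar, co-injected with capsaicin (1.6 μg in 20 μL) into the right hindpaw of Swiss mice. Time spent licking the injected paw recorded over 5 min. Saline controls. Eight animals per group.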"}, "[17]": {"test_system": "Mus musculus", "assay": "Antinociceptive activity in Swiss mouse assessed as inhibition of glutamate-induced spontaneous nociception at 200 ug/site, administered as intraplantarly", "assay_type": "functional", "in_short": "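Compound co-injected intraplantarly (200 μg/paw) with glutamate (10 μmol/paw, 20 μL) into the right hindpaw of Swiss mice. Licking of the injected paw timed over 15 min. Saline controls. n = 8 per group.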"}, "[18]": {"test_system": "Mus musculus", "assay": "Antinociceptive activity in Swiss mouse assessed as inhibition of glutamate-induced spontaneous nociception at 100 mg/kg, po", "assay_type": "functional", "in_short": "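Oral pretreatment 30 min before intraplantar glutamate (10 μmol/paw, 20 μL) into the right hindpaw. Mice observed individually for 15 min for time spent licking the injected paw. Saline controls. Eight animals per group. Percent inhibition taken as the mean of individual experiments.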"}, "[19]": {"test_system": "Mus musculus", "assay": "Antinociceptive activity in Swiss mouse assessed as inhibition of capsaicin-induced spontaneous nociception at 100 mg/kg, po", "assay_type": "functional", "in_short": "as §1"}, "[20]": {"test_system": "Mus musculus", "assay": "Antinociceptive activity in Swiss mouse assessed as inhibition of glutamate-induced increase of COX2 expression in spinal cord and cortex brain section at 100 mg/kg, po"}}, "note": "The source made the active and inactive calls.", "data": [{"smiles": "Oc1ccc(/C=C/c2cc(O)cc(O)c2)cc1", "note": "[RESVERATROL]", "values": [{"measurement": "inhibition in vivo at 50 mg/kg", "setting": "[1]", "value": 29, "unit": "%"}, {"measurement": "inhibition", "setting": "[2]", "value": "inactive"}, {"measurement": "inhibition", "setting": "[3]", "value": "Active"}, {"measurement": "inhibition", "setting": "[4]", "value": "Active"}, {"measurement": "inhibition", "setting": "[5]", "value": "inactive"}, {"measurement": "inhibition", "setting": "[6]", "value": "inactive"}, {"measurement": "inhibition", "setting": "[7]", "value": "Active"}, {"measurement": "inhibition", "setting": "[8]", "value": "inactive"}, {"measurement": "inhibition (INH)", "setting": "[9]", "value": 74, "unit": "%"}, {"measurement": "inhibition", "setting": "[10]", "value": "inactive"}, {"measurement": "inhibition (INH)", "setting": "[11]", "value": 87, "unit": "%"}, {"measurement": "inhibition", "setting": "[12]", "value": "inactive"}, {"measurement": "inhibition (INH)", "setting": "[13]", "value": 36, "unit": "%"}, {"measurement": "inhibition (INH)", "setting": "[14]", "value": 44, "unit": "%"}, {"measurement": "inhibition (INH)", "setting": "[15]", "value": 33, "unit": "%"}, {"measurement": "inhibition", "setting": "[16]", "value": "inactive"}, {"measurement": "inhibition (INH)", "setting": "[17]", "value": 33, "unit": "%"}, {"measurement": "inhibition in vivo at 100 mg/kg", "setting": "[18]", "value": 39, "unit": "%"}, {"measurement": "inhibition in vivo at 100 mg/kg", "setting": "[19]", "value": 36, "unit": "%"}, {"measurement": "inhibition", "setting": "[20]", "value": "inactive"}]}]}
